# Source: ChEMBL document CHEMBL3576779, “Cyclic colisporifungin and linear cavinafungins, antifungal lipopeptides isolated from Colispora cavincola” (J Nat Prod, 2015)
# Active and inactive are the calls of the source. The calls are words filed in the database; no cut-off is given here. Non-standard residues stand in square brackets, D forms with d. Residues, ends and D or L forms follow the SMILES beside them. *: point of attachment. Pro(4R-Me) = C[C@H]1CN[C@H](C(=O)O)C1; Oleoyl = CCCCCCCC/C=C\CCCCCCCC(=O)*; hSer = N[C@@H](CCO)C(=O)O; Alaol = C[C@@H](CO)N*
# How the values were obtained:
# Aspergillus fumigatus [1] = experiment: Antifungal activity against Aspergillus fumigatus ATCC 46645 after 24 hrs by resazurin test in presence of caspofungin; format: functional; settings: ATCC 46645, 24 h
# Method in brief: (§1)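 Tested with and without sublethal caspofungin (0.015 μg/mL for A. fumigatus, 0.03 μg/mL for C. albicans) at 37 °C for 24 h. Resazurin 0.002% added 3–4 h before reading; fluorescence read at ex 570/em 615 nm. C. albicans was grown overnight in SDB, set to OD600 0.25 in RPMI-modified medium (pH 7.1) and diluted 1:10. Run in triplicate.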
# Aspergillus fumigatus [2] = experiment: Antifungal activity against Aspergillus fumigatus ATCC 46645 at 8 ug/ml after 24 hrs by resazurin test; format: functional, organism-based; method in brief: as §1
# Nakaseomyces glabratus [3] = experiment: Antifungal activity against Candida glabrata MY992 at 8 ug/ml after 24 hrs by resazurin test; format: functional, organism-based
# Aspergillus fumigatus [4] = experiment: Potentiation of caspofungin-induced antifungal activity against Aspergillus fumigatus ATCC 46645 at 2 ug/ml after 24 hrs by checkerboard method relative to control; format: functional
# Method in brief: (§2)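 Checkerboard of double dilutions: caspofungin at final 0.24–0.00018 μg/mL (columns) crossed with test compound at final 8–0.015 μg/mL (rows) in the central 80 wells of one plate. Caspofungin dose–response curves gave IC50 values at each compound level.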
# Candida albicans [5] = experiment: Antifungal activity against Candida albicans MY1055 at 8 ug/ml after 24 hrs by resazurin test; format: functional, organism-based; method in brief: as §1
# Candida albicans [6] = experiment: Antifungal activity against Candida albicans MY1055 after 24 hrs by resazurin test in presence of caspofungin; format: functional; settings: MY1055, 24 h; method in brief: as §1
# Candida albicans [7] = experiment: Potentiation of caspofungin-induced antifungal activity against Candida albicans MY1055 at 1 ug/ml after 24 hrs by checkerboard method; format: functional, organism-based; method in brief: as §2
# Candida albicans [8] = experiment: Antifungal activity against Candida albicans MY1055 after 24 hrs by 2-fold serial dilution method; format: functional; settings: MY1055, 24 h
# Method in brief: (§3)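 Cells were inoculated at 10^5 CFU/mL into 2-fold serial compound dilutions in growth medium and incubated at 37 °C. The MIC was recorded after 24 h as the lowest concentration inhibiting visible growth. Where given, the MIC80 is 80% inhibition, reported as prominent inhibition.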
# Candida parapsilosis = experiment: Antifungal activity against Candida parapsilosis ATCC 22019 after 24 hrs by 2-fold serial dilution method; format: functional; settings: ATCC 22019, 24 h; method in brief: as §3
# Candida albicans [9] = experiment: Antifungal activity against Candida albicans MY1055 after 24 hrs by 2-fold serial dilution method in presence of 50% mouse serum; format: functional; settings: MY1055, 24 h
# Nakaseomyces glabratus [10] = experiment: Antifungal activity against Candida glabrata ATCC 90030 after 24 hrs by 2-fold serial dilution method; format: functional; settings: ATCC 90030, 24 h; method in brief: as §3
# Pichia kudriavzevii = experiment: Antifungal activity against Candida krusei ATCC 6258 after 24 hrs by 2-fold serial dilution method; format: functional; settings: ATCC 6258, 24 h; method in brief: as §3
# Candida tropicalis = experiment: Antifungal activity against Candida tropicalis ATCC 750 after 24 hrs by 2-fold serial dilution method; format: functional; settings: ATCC 750, 24 h; method in brief: as §3
# Aspergillus fumigatus [11] = experiment: Antifungal activity against Aspergillus fumigatus MF5668 after 48 hrs by 2-fold serial dilution method; format: functional; settings: MF5668, 48 h
# Method in brief: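 Broth microdilution MIC test: the inoculum was 10^5 CFU/mL, with a 2-fold serial dilution of compound in growth medium at 37 °C. The MIC was read after 48 h incubation as the lowest concentration inhibiting visible growth. Where given, the MIC80 is 80% inhibition, reported as prominent inhibition.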
# Clavispora lusitaniae = experiment: Antifungal activity against Clavispora lusitaniae ATCC 34449 after 24 hrs by 2-fold serial dilution method; format: functional; settings: ATCC 34449, 24 h; method in brief: as §3
# Aspergillus fumigatus [12] = experiment: Antifungal activity against Aspergillus fumigatus ATCC 46645 assessed as growth inhibition after 24 hrs by checkerboard method; format: functional, organism-based; settings: ATCC 46645, 24 h; method in brief: as §2
Structure (SMILES),MIC (Aspergillus fumigatus [1]) [mg/L],Activity (Aspergillus fumigatus [2]),Activity (Nakaseomyces glabratus [3]),fold change (FC) (Aspergillus fumigatus [4]),Activity (Candida albicans [5]),MIC (Candida albicans [6]) [mg/L],Activity (Candida albicans [7]),MIC (Candida albicans [8]) [mg/L],MIC (Candida parapsilosis) [mg/L],MIC (Candida albicans [9]) [mg/L],MIC (Nakaseomyces glabratus [10]) [mg/L],MIC (Pichia kudriavzevii) [mg/L],MIC (Candida tropicalis) [mg/L],MIC (Aspergillus fumigatus [11]) [mg/L],MIC80 (Aspergillus fumigatus [11]) [mg/L],MIC (Clavispora lusitaniae) [mg/L],IC50 (Aspergillus fumigatus [12]) [µM]
CCCCCCCCCCCC(=O)N[C@@H](CCC(N)=O)C(=O)N[C@@H]1C(=O)NCCC(=O)N[C@H](Cc2c[nH]c3ccccc23)C(=O)N[C@@H](CO)C(=O)N[C@H](Cc2ccccc2)C(=O)O[C@@H]1C,4,inactive,inactive,5.3,inactive,2,Active,–,–,–,–,–,–,–,–,–,–
CCCCCCCC/C=C\CCCCCCCC(=O)N[C@H](C(=O)N1C[C@H](C)C[C@H]1C(=O)N[C@H](C(=O)N[C@@H](CCOC(C)=O)C(=O)N[C@@H](C)C=O)C(C)C)[C@@H](C)O (Oleoyl-T[Pro(4R-Me)]V[hSer](Ac)A-aldehyde),–,–,–,–,–,–,–,2,2,> 32,2,4,0.5,> 32,8,2,–
CCCCCCCC/C=C\CCCCCCCC(=O)N[C@H](C(=O)N1C[C@H](C)C[C@H]1C(=O)N[C@H](C(=O)N[C@@H](CCO)C(=O)N[C@@H](C)CO)C(C)C)[C@@H](C)O (Oleoyl-T[Pro(4R-Me)]V[hSer]-Alaol),–,–,–,–,–,–,–,> 32,> 32,–,> 32,> 32,> 32,–,–,> 32,–
CCCCCCCC/C=C\CCCCCCCC(=O)N[C@H](C(=O)N1C[C@H](C)C[C@H]1C(=O)N[C@H](C(=O)N[C@@H](CCO)C(=O)N[C@@H](C)C=O)C(C)C)[C@@H](C)O (Oleoyl-T[Pro(4R-Me)]V[hSer]A-aldehyde),–,–,–,–,–,–,–,2,2,> 32,2,2,0.5,> 32,8,2,–
CC[C@H](C)C[C@H](C)CCCCCCCCC(=O)N[C@H]1C[C@@H](O)[C@@H](NCCN)NC(=O)[C@@H]2[C@@H](O)CCN2C(=O)[C@H]([C@H](O)CCN)NC(=O)[C@H]([C@H](O)[C@@H](O)c2ccc(O)cc2)NC(=O)[C@@H]2C[C@@H](O)CN2C(=O)[C@H]([C@@H](C)O)NC1=O [CASPOFUNGIN],–,–,–,–,–,–,–,–,–,–,–,–,–,–,–,–,0.033
